{"source": "ChEMBL document CHEMBL3616436", "about": "“Synthesis, cytotoxicity and antimicrobial activity of thiourea derivatives incorporating 3-(trifluoromethyl)phenyl moiety” (Eur J Med Chem, 2015)", "key": {"[1]": {"tested_on": "Mycobacterium tuberculosis", "test": "Antimycobacterial activity against drug-sensitive Mycobacterium tuberculosis Spec. 192", "assay_type": "functional", "procedure,_shortened": "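Classical test-tube successive-dilution method in Youmans' modification of Proskauer and Beck liquid medium with 10% bovine serum. Inoculum came from 14-day cultures. DMSO stock was 10 mg/mL, diluted geometrically in medium. Tubes were incubated at 37 °C. Concentrations tested were 3.1, 6.2, 12.5, 25, 50 and 100 µg/ml. MIC is the minimum concentration inhibiting growth relative to compound-free tubes.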"}, "[2]": {"tested_on": "Staphylococcus epidermidis", "test": "Antimicrobial activity against hospital methicillin-resistant Staphylococcus epidermidis 63/04 after 18 hrs by twofold serial microdilution method", "assay_type": "functional", "conditions": "63/04, 18 h", "procedure,_shortened": "(§1)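 Twofold serial microdilution in Mueller-Hinton broth. Compound stock was made in DMSO and diluted in sterile water. Tested range was 0.125–512 µg/mL. Final inoculum was 10^5 CFU/mL. Plates were incubated 18 h at 35 °C. MIC is the lowest concentration preventing visible growth.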"}, "[3]": {"tested_on": "Vesicular stomatitis virus", "test": "Antiviral activity against Vesicular stomatitis virus ATCC VR 1540 infected in African green monkey Vero 76 cells assessed as reduction of virus-plaque formation after 2 days by crystal violet staining", "assay_type": "functional, organism-based", "conditions": "ATCC VR 1540, Vero, 48 h"}, "[4]": {"test": "Cytotoxicity against bovine MDBK cells assessed as cell viability after 48 to 96 hrs by MTT assay", "assay_type": "cell-based, Bos taurus", "conditions": "cattle"}, "[5]": {"tested_on": "Mammalian orthoreovirus 1", "test": "Antiviral activity against Reovirus type-1 ATCC VR-214 infected in BHK cells assessed as protection against virus-induced cytopathogenicity after 3 to 4 days by MTT assay", "assay_type": "functional, cell-based", "conditions": "Mammalian orthoreovirus 1, ATCC VR-214, BHK", "procedure,_shortened": "(§2)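 Cells seeded in 96-well plates (BHK 5x10^4, MDBK 3x10^4 cells/well), grown overnight to confluence, infected at m.o.i. 0.01 (BHK for Reo-1, MDBK for BVDV); serial compound dilutions in maintenance medium with 0.5% inactivated FBS added after 1 h; viability by MTT after 3–4 days at 37°C; EC50 for 50% protection by linear regression.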"}, "[6]": {"tested_on": "Staphylococcus aureus", "test": "Antimicrobial activity against Staphylococcus aureus ATCC 29213 after 18 hrs by twofold serial microdilution method", "assay_type": "functional", "conditions": "ATCC 29213, 18 h"}, "[7]": {"tested_on": "Staphylococcus aureus", "test": "Antimicrobial activity against hospital methicillin-resistant Staphylococcus aureus 54/05 after 18 hrs by twofold serial microdilution method", "assay_type": "functional", "conditions": "54/05, 18 h", "procedure,_shortened": "as §1"}, "[8]": {"tested_on": "Staphylococcus epidermidis", "test": "Ratio of ciprofloxacin MIC to compound MIC for hospital methicillin-resistant Staphylococcus epidermidis 24/04 after 18 hrs by twofold serial microdilution method", "assay_type": "functional"}, "[9]": {"tested_on": "Staphylococcus aureus", "test": "Antimicrobial activity against Staphylococcus aureus ATCC 6538 after 18 hrs by twofold serial microdilution method", "assay_type": "functional", "conditions": "ATCC 6538, 18 h"}, "[10]": {"tested_on": "Staphylococcus epidermidis", "test": "Antimicrobial activity against Staphylococcus epidermidis ATCC 35984 after 18 hrs by twofold serial microdilution method", "assay_type": "functional", "conditions": "ATCC 35984, 18 h"}, "[11]": {"tested_on": "Staphylococcus epidermidis", "test": "Antimicrobial activity against hospital methicillin-resistant Staphylococcus epidermidis 76/04 after 18 hrs by twofold serial microdilution method", "assay_type": "functional", "conditions": "76/04, 18 h", "procedure,_shortened": "as §1"}, "[12]": {"tested_on": "Staphylococcus epidermidis", "test": "Antimicrobial activity against hospital methicillin-resistant Staphylococcus epidermidis 23/04 after 18 hrs by twofold serial microdilution method", "assay_type": "functional", "conditions": "23/04, 18 h", "procedure,_shortened": "as §1"}, "[13]": {"tested_on": "Staphylococcus aureus", "test": "Ratio of ciprofloxacin MIC to compound MIC for hospital methicillin-resistant Staphylococcus aureus 81/05 after 18 hrs by twofold serial microdilution method", "assay_type": "functional", "procedure,_shortened": "(§3)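 Ratio of MICs for ciprofloxacin and test agent, each from twofold serial broth microdilution in Mueller-Hinton broth following CLSI guidelines. DMSO stock was diluted in sterile water to 0.125–512 µg/mL, with a final inoculum of 10^5 CFU/mL.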"}, "[14]": {"test": "Cytotoxicity against human MT4 cells", "assay_type": "cell-based"}, "[15]": {"test": "Cytotoxicity against BHK cells assessed as cell viability after 48 to 96 hrs by MTT assay", "assay_type": "cell-based, Mesocricetus auratus", "conditions": "hamster"}, "[16]": {"test": "Cytotoxicity against African green monkey Vero 76 cells assessed as cell viability after 48 to 96 hrs by crystal violet staining", "assay_type": "cell-based", "conditions": "chlorocebus sabaeus"}, "[17]": {"tested_on": "Micrococcus luteus", "test": "Antimicrobial activity against Micrococcus luteus ATCC 9341 at 400 ug after 18 hrs by disc-diffusion method", "assay_type": "functional", "conditions": "ATCC 9341, 18 h, read-out: IZ", "procedure,_shortened": "(§4)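 Disc diffusion on Mueller-Hinton II agar per CLSI; 9 mm paper discs loaded with 400 µg compound from DMSO solution, dried, placed on agar; growth inhibition zone diameter read after 18 h at 35°C.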"}, "[18]": {"tested_on": "Staphylococcus aureus", "test": "Ratio of ciprofloxacin MIC to compound MIC for hospital methicillin-resistant Staphylococcus aureus 53/05 after 18 hrs by twofold serial microdilution method", "assay_type": "functional", "procedure,_shortened": "as §3"}, "[19]": {"tested_on": "Staphylococcus epidermidis", "test": "Antimicrobial activity against hospital methicillin-resistant Staphylococcus epidermidis 24/04 after 18 hrs by twofold serial microdilution method", "assay_type": "functional", "conditions": "24/04, 18 h", "procedure,_shortened": "as §1"}, "[20]": {"tested_on": "Staphylococcus epidermidis", "test": "Antimicrobial activity against hospital methicillin-resistant Staphylococcus epidermidis 151/04 after 18 hrs by twofold serial microdilution method", "assay_type": "functional", "conditions": "151/04, 18 h", "procedure,_shortened": "as §1"}, "[21]": {"tested_on": "Staphylococcus epidermidis", "test": "Ratio of ciprofloxacin MIC to compound MIC for hospital methicillin-resistant Staphylococcus epidermidis […]/[…] after 18 hrs by twofold serial microdilution method", "assay_type": "functional, 16/04"}, "[22]": {"tested_on": "Staphylococcus epidermidis", "test": "Ratio of ciprofloxacin MIC to compound MIC for hospital methicillin-resistant Staphylococcus epidermidis 151/04 after 18 hrs by twofold serial microdilution method", "assay_type": "functional", "procedure,_shortened": "as §3"}, "[23]": {"tested_on": "Staphylococcus aureus", "test": "Antimicrobial activity against Staphylococcus aureus NCTC 4163 at 400 ug after 18 hrs by disc-diffusion method", "assay_type": "functional", "conditions": "NCTC 4163, 18 h, read-out: IZ", "procedure,_shortened": "as §4"}, "[24]": {"tested_on": "Staphylococcus aureus", "test": "Antimicrobial activity against hospital methicillin-resistant Staphylococcus aureus 57/05 after 18 hrs by twofold serial microdilution method", "assay_type": "functional", "conditions": "57/05, 18 h", "procedure,_shortened": "as §1"}, "[25]": {"tested_on": "Staphylococcus aureus", "test": "Ratio of ciprofloxacin MIC to compound MIC for hospital methicillin-resistant Staphylococcus aureus 79/05 after 18 hrs by twofold serial microdilution method", "assay_type": "functional", "procedure,_shortened": "as §3"}, "[26]": {"tested_on": "Staphylococcus aureus", "test": "Ratio of ciprofloxacin MIC to compound MIC for hospital methicillin-resistant Staphylococcus aureus 573/11 after 18 hrs by twofold serial microdilution method", "assay_type": "functional", "procedure,_shortened": "as §3"}, "[27]": {"tested_on": "Staphylococcus aureus", "test": "Antimicrobial activity against Staphylococcus aureus ATCC 6538 at 400 ug after 18 hrs by disc-diffusion method", "assay_type": "functional", "conditions": "ATCC 6538, 18 h, read-out: IZ", "procedure,_shortened": "as §4"}, "[28]": {"tested_on": "Staphylococcus aureus", "test": "Antimicrobial activity against hospital methicillin-resistant Staphylococcus aureus 522/11 after 18 hrs by twofold serial microdilution method", "assay_type": "functional", "conditions": "522/11, 18 h", "procedure,_shortened": "as §1"}, "[29]": {"tested_on": "Bacillus subtilis", "test": "Antimicrobial activity against Bacillus subtilis ATCC 6633 at 400 ug after 18 hrs by disc-diffusion method", "assay_type": "functional", "conditions": "ATCC 6633, 18 h, read-out: IZ", "procedure,_shortened": "as §4"}, "[30]": {"tested_on": "Staphylococcus aureus", "test": "Ratio of ciprofloxacin MIC to compound MIC for hospital methicillin-resistant Staphylococcus aureus 54/05 after 18 hrs by twofold serial microdilution method", "assay_type": "functional", "procedure,_shortened": "as §3"}, "[31]": {"tested_on": "Staphylococcus epidermidis", "test": "Antimicrobial activity against hospital methicillin-resistant Staphylococcus epidermidis 62/04 after 18 hrs by twofold serial microdilution method", "assay_type": "functional", "conditions": "62/04, 18 h", "procedure,_shortened": "as §1"}, "[32]": {"tested_on": "Staphylococcus epidermidis", "test": "Antimicrobial activity against Staphylococcus epidermidis ATCC 12228 after 18 hrs by twofold serial microdilution method", "assay_type": "functional", "conditions": "ATCC 12228, 18 h"}, "[33]": {"test": "Antiviral activity against Bovine viral diarrhea virus 1-NADL ATCC VR-534 infected in MDBK cells assessed as protection against virus-induced cytopathogenicity after 3 to 4 days by MTT assay", "assay_type": "functional, cell-based", "conditions": "Bovine viral diarrhea virus isolates and strains, ATCC VR-534, MDBK", "procedure,_shortened": "as §2"}}}
{"smiles": "FC(F)(F)c1cccc(NC(=S)Nc2cccc(Br)c2)c1", "values": [{"measurement": "MIC", "setting": "[1]", "result": "> 100", "unit": "µg/mL"}, {"measurement": "MIC", "setting": "[2]", "result": 1, "unit": "µg/mL"}, {"measurement": "EC50", "setting": "[3]", "result": "> 14", "unit": "µM"}, {"measurement": "CC50", "setting": "[4]", "result": 10, "unit": "µM"}, {"measurement": "EC50", "setting": "[5]", "result": "> 10", "unit": "µM"}, {"measurement": "MIC", "setting": "[6]", "result": 1, "unit": "µg/mL"}, {"measurement": "MIC", "setting": "[7]", "result": 0.5, "unit": "µg/mL"}, {"measurement": "Ratio", "setting": "[8]", "result": 128}, {"measurement": "MIC", "setting": "[9]", "result": 1, "unit": "µg/mL"}, {"measurement": "MIC", "setting": "[10]", "result": 2, "unit": "µg/mL"}, {"measurement": "MIC", "setting": "[11]", "result": 1, "unit": "µg/mL"}, {"measurement": "MIC", "setting": "[12]", "result": 2, "unit": "µg/mL"}, {"measurement": "Ratio", "setting": "[13]", "result": 128}, {"measurement": "CC50", "setting": "[14]", "result": 9.2, "unit": "µM"}, {"measurement": "CC50", "setting": "[15]", "result": 10, "unit": "µM"}, {"measurement": "CC50", "setting": "[16]", "result": 14, "unit": "µM"}, {"measurement": "zone of inhibition at 400 µg/disc", "setting": "[17]", "result": 33, "unit": "mm"}, {"measurement": "Ratio", "setting": "[18]", "result": 128}, {"measurement": "MIC", "setting": "[19]", "result": 4, "unit": "µg/mL"}, {"measurement": "MIC", "setting": "[20]", "result": 2, "unit": "µg/mL"}, {"measurement": "Ratio", "setting": "[21]", "result": 128}, {"measurement": "Ratio", "setting": "[22]", "result": 128}, {"measurement": "zone of inhibition at 400 µg/disc", "setting": "[23]", "result": 28, "unit": "mm"}, {"measurement": "MIC", "setting": "[24]", "result": 1, "unit": "µg/mL"}, {"measurement": "Ratio", "setting": "[25]", "result": 128}, {"measurement": "Ratio", "setting": "[26]", "result": 128}, {"measurement": "zone of inhibition at 400 µg/disc", "setting": "[27]", "result": 29, "unit": "mm"}, {"measurement": "MIC", "setting": "[28]", "result": 0.5, "unit": "µg/mL"}, {"measurement": "zone of inhibition at 400 µg/disc", "setting": "[29]", "result": 26, "unit": "mm"}, {"measurement": "Ratio", "setting": "[30]", "result": 128}, {"measurement": "MIC", "setting": "[31]", "result": 1, "unit": "µg/mL"}, {"measurement": "MIC", "setting": "[32]", "result": 2, "unit": "µg/mL"}, {"measurement": "EC50", "setting": "[33]", "result": "> 10", "unit": "µM"}]}
